Cneo AK release = causes C. neoformans cell lysis | AID 651654 | lysis activity, % at 15 µM | actives 0.2% (n = 360,000) | adenylate kinase release luminescence, 4 h; normalised: neutral wells 0, clomiphene wells 100;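 active = mean lysis activity across replicates of at least 80%, whatever share of replicates individually reach that level; inactive = mean lysis activity below 80%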
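read-out = cell lysis signal | test system = log-phase Cryptococcus neoformans yeast cells | input = cells at 5 × 10^6 per mL | medium = fresh YPD growth medium | signal = luminescent adenylate kinase detection reagent | timing = 4 h at 37 °C static, read 1 h later | dosing = single dose | controls = Clomiphene as positive lysis control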
C2C12 statin = protects C2C12 myotubes from simvastatin toxicity; ATP luminescence, 48 h; scaled: DMSO 0, geranylgeraniol control 100; rescue of ATP level, % at 7.49 µM; actives 0.78% (n = 330,000); AID 602340;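 active = mean ATP rescue above about 67%, or every replicate alone reaching that limit, limit read from the data, passing the limit was not always enough; inconclusive = no clear call, values can overlap the other calls; inactive = mean under the limit and some replicate under it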;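 note: myotubes were challenged with 10 µM simvastatin during compound exposure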
XiGFP reactiv = X-chromosome reactivation activator. AID 743238. activation, % at 7.58 µM. XiGFP mouse fibroblasts, % GFP-positive cells imaging, 3 d; cells co-treated with 5-aza-dC sensitizer; scaled so ellipticine positive control = 100%. actives 0.055% (n = 360,000);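 active = mean normalized replicate activation at least 10% and every replicate at or above 10%; inconclusive = only one of the two criteria met; inactive = mean below 10% and not all replicates reach 10%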;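 note: 0% = median of on-plate neutral control wells and 100% = ellipticine 6 µM median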
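System: 68-5-11 XiGFP fibroblast line | Buffer or medium: DMEM containing 5-aza-dC | Compound: Single point | Times: Compounds 3 days, fix/stain 15 min at room temperature | Benchmarks: Positive control ellipticine, 6 µM final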
DENV2 CPE rescue = inhibitors of DENV2 cytopathic effect. DENV2-infected cells, cytopathic effect rescue, plate reader. AID 651640. actives 1.7% (n = 350,000). CPE inhibition, % at 9.99 µM; in the data active = CPE inhibition above about 20%, passing the limit was not always enough; inconclusive = no clear call, values can overlap the other calls; tested in BHK-21 cells;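 note: 0% = median of neutral control wells and 100% = median of positive control wells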
* hit, by the source's call; ? = inconclusive; · = no result given; ! = repeats disagree. A selection: hits, their analogues and other compounds. The true share with any hit is near 2.1%.

SMILES	Cneo AK release	C2C12 statin	XiGFP reactiv	DENV2 CPE rescue
O=C(NC1CCCCC1)N1Cc2cc(-c3cccc(F)c3)ccc2-n2nncc2C1	-0.2	6.9	·	3.9
Cc1ccc(N)c(N)c1	-7.4	-0.4	·	-9.7
Cc1c(P(=S)(c2ccccc2)c2ccccc2)[n+]2ccccc2n1C	-1.8	-42.3	0.0	73.0*!
C=C[C@@H]1C2=CCOC(=O)C2=CO[C@H]1O[C@@H]1O[C@H](CO)[C@@H](O)[C@H](O)[C@H]1O	0.6	-2.9	0.6	22.7*
Cc1c(CC(=O)N2C[C@H]3C[C@@H](C2)c2cccc(=O)n2C3)c(=O)oc2c(C)c(O)ccc12	-1.3	-1.6	·	14.3
Cc1cc(=O)oc2cc(OCC(=O)N3CCN(Cc4ccccc4)CC3)ccc12	-1.3	7.3	0.1	-9.3
CC(C)c1oc(=O)cc2c1[C@@H](O)[C@H]1OC(=O)[C@@]3(C)CC[C@@H](O)[C@@]2(C)C13 (stereo partly drawn)	6.7	52.7	0.0	0.3
COc1ccc(CC(=O)N2C[C@H]3C[C@@H](C2)c2cccc(=O)n2C3)cc1	-1.1	3.9	·	27.0*
CCOC(=O)[C@]12Cc3ccc(C)cc3[C@H]1N(C1CCCCC1)C(=O)c1cc(OC)ccc12	·	·	-0.1	55.2*
O=C(Cc1cccnc1)N1CCCCN2[C@H](CO)[C@@H](c3ccc(/C=C/c4ccccc4)cc3)[C@@H]2C1	-0.4	·	0.2	-8.7
COC(=O)[C@H]1[C@H](CO)[C@H]2Cn3c(ccc(-c4ccccc4F)c3=O)[C@@H]1N2Cc1ccncc1	1.2	-7.7	0.3	3.8
COc1ccc(C#Cc2ccc([C@@H]3[C@H](CO)N4CCCCN(C(=O)Cc5cccnc5)C[C@@H]34)cc2)cc1	4.1	·	0.1	26.6*
O=c1[nH]c2ccccc2n1C1CCN(C(c2cccc3ccccc23)c2nnnn2-c2ccc3c(c2)OCCO3)CC1 (stereo not drawn)	0.6	-37.8	-0.1	24.5*
COc1ccc(CCNCc2cccn2C)cc1OC	-0.1	-6.3	0.1	68.8*
O=C1CC(=O)N(Cc2ccccc2)C(=S)N1	-0.4	6.0	0.1	23.4*
C[C@H]1CN([C@@H](C)CO)C(=O)c2c(c3ccccc3n2C)-c2ccccc2CO[C@H]1CN(C)C(=O)Oc1ccccc1	·	·	0.0	81.2*
CC(C)NC(=O)N1C[C@@H]2C(c3ccccc3)[C@H](C1)N2CC1CC1 (stereo partly drawn)	·	·	0.1	·
CC(=O)O[C@H]1C[C@@H]2OC3C=C(C)CCC3(C)[C@@]1(C)[C@@]21CO1 (stereo partly drawn)	·	·	0.5	105.8*
COc1ccc(CC2C(=O)NC(C)C(=O)N(C)C3C(=O)N(C)C(Cc4ccc(O)c(c4)Oc4ccc(cc4)C3O)C(=O)NC(C)C(=O)NC(C)C(=O)N2C)cc1 (stereo not drawn)	·	·	0.0	106.7*
O=C1NC(=O)N(c2ccc3c(c2)OCO3)C(=O)/C1=C/c1ccc(N2CCCC2)o1	·	·	0.0	77.4*
C[C@@H]1CN([C@@H](C)CO)C(=O)c2c(c3ccccc3n2C)-c2ccccc2CO[C@H]1CN(C)C(=O)Oc1ccccc1	·	·	0.3	-4.2
CCC(=NCCO)c1c(O)n(-c2ccc(Cl)cc2)c(=O)[nH]c1=O	0.1	114.3*	·	·
CC(=O)N1C2CN(C)CC1C2c1ccc(Br)cc1 (stereo not drawn)	·	·	0.4	·
C#CCNc1ccncc1S(=O)(=O)NC(=O)NC(C)C	2.7	128.3*	·	·
O=C1NC(=O)C2C1C1(Cl)C(Cl)=C(Cl)C2(Cl)C1(Cl)Cl (stereo not drawn)	1.2	7.3	0.2	3.9
SMILES	Cneo AK release	C2C12 statin	XiGFP reactiv	DENV2 CPE rescue
CC(=O)N1C[C@@H]2N[C@H](C1)C2c1ccccc1 (stereo partly drawn)	·	·	0.6	·
C[C@H]1CN([C@@H](C)CO)C(=O)CCCn2nncc2CO[C@@H]1CN(C)C(=O)Oc1cccc2ccccc12	-6.2	20.1	0.3	1.8
Cc1ccccc1-[n+]1c(-c2ccccc2)cc(-c2ccccc2)cc1-c1ccccc1	-3.5	-179.7	0.1	76.3*
c1ccc(Nc2ccc(Nc3ccccc3)cc2)cc1	-2.0	10.7	·	40.8*
C/C=C/c1ccc(C2[C@@H]3CN(C(=O)CN(C)C)C[C@H]2N3)cc1 (stereo partly drawn)	·	·	0.2	2.4
O=C(Cc1ccccn1)N1CC2(C1)[C@H](c1ccccc1)[C@@H](CO)N2Cc1ccccn1	·	·	0.0	1.0
CC(C)NC(=O)N1C[C@@H]2C(c3ccc(Br)cc3)[C@H](C1)N2CC1CC1 (stereo partly drawn)	·	·	0.0	·
COC(=O)C1=C(c2cccc(OCc3ccccc3)c2)C[C@@H]2CC[C@H]1N2C(=O)NCCOc1ccccc1	0.6	-9.6	0.9	90.0*
CC1=C2C[C@H]3[C@@H](CC=C4C[C@@H](O)CC[C@@]43C)[C@@H]2CC[C@]12O[C@@H]1C[C@H](C)CN[C@@H]1C2C (stereo partly drawn)	-7.8	·	·	-12.5
CN1C[C@@H]2N[C@H](C1)C2c1ccc(Br)cc1 (stereo partly drawn)	·	·	0.5	·
CC(=NCc1cccnc1)c1c(O)n(C2CCCCC2)c(=O)[nH]c1=O	1.2	113.2*	·	·
CC(C)c1oc(=O)cc2c1[C@@H](O)[C@H]1OC(=O)[C@@]3(C)C[C@@H](O)[C@@H](O)[C@@]2(C)C13 (stereo partly drawn)	1.7	95.9*	0.3	87.0*
CC(=O)OC1CC2OC3C=C(C)CCC3(C)C1(C)C21CO1 (stereo not drawn)	24.5	209.6*	·	-11.1
O=C(NCc1cccnc1)Nc1ccccc1Cl	0.0	1.1	0.2	9.2
Cc1ccc(N)cc1N	5.0	8.0	·	66.0*
CCOc1ccc(-n2c(CC)nc3ccccc3c2=O)cc1	-0.3	130.8*	0.0	-11.9
COc1ccc(-n2c(/C=C/c3ccc(O)c(O)c3)nc3ccccc3c2=O)cc1	-0.8	3.1	0.2	-5.4
COC(=O)[C@H]1[C@H](CO)[C@H]2Cn3c(cccc3=O)[C@@H]1N2CCc1ccccc1	-1.6	17.3	0.0	0.7
Cc1ccc(OP(=O)(Nc2cccc(C)c2)Oc2ccc(C)cc2)cc1	4.0	17.0	0.0	10.6
CCOc1ccc(N2C(=O)NC(=O)/C(=C\c3ccc(N4CCCCC4)o3)C2=O)cc1	-3.4	·	0.0	·
C[C@@H]1CN([C@@H](C)CO)C(=O)CCCn2nncc2CO[C@H]1CN(C)C(=O)Oc1cccc2ccccc12	87.9*!	1.9	-0.1	0.4
O=C(Cc1cccnc1)N1CCCCN2[C@H](CO)[C@H](c3ccc(/C=C/c4ccccc4)cc3)[C@H]2C1	5.8	·	0.2	25.4*
O=C1C2CCCN2C(c2cccnc2)N1c1ccc(Cl)cc1 (stereo not drawn)	3.4	·	·	·
CN1CCN(c2ncnc(Cl)c2N)CC1	0.7	-10.9	0.3	0.2
CC(=O)c1ccc2c(c1)C1C(Cl)C(Sc3ccccc3[N+](=O)[O-])CC1C(c1ccccc1)N2 (stereo not drawn)	1.7	·	·	·
O=C(Cc1ccccc1)N1CC2(C1)[C@@H](c1ccccc1)[C@H](CO)N2Cc1cccc(F)c1	·	·	0.4	·

Screening data from PubChem.
